# Results collected from several papers.
# Compare with care: the assays were run in different laboratories.
# Matrix: Caco-2
Compound,conditions,endpoint,value
NC[C@H]1O[C@@H](O[C@@H]([C@H](NCCCC(=O)NCc2ccc(N3CCC(Oc4ccc(OC(F)(F)F)cc4)CC3)cc2)C(N)=O)[C@H]2O[C@@H](n3ccc(=O)[nH]c3=O)C(O)C2O)[C@H](O)[C@@H]1O (stereo partly shown),,Papp,< 1 ×10⁻⁶ cm/s
CC(C)NCC(O)COc1cccc2ccccc12 (stereo not shown),"1 h, pH 7.4",Papp A→B,21.8 ×10⁻⁶ cm/s
CC[C@@]1(O)C(=O)OCc2c1cc1n(c2=O)Cc2cc3ccccc3nc2-1,105 min,Papp B→A,~3.5 ×10⁻⁶ cm/s
C=CCc1ccc(O)c(-c2cc(CC=C)ccc2O)c1,"0.05 mg/mL, 4 h, pH 7.4",Papp A→B,9 ×10⁻⁶ cm/s
C[C@H]1O[C@@H](O[C@H]2[C@@H](O)C[C@H](O[C@H]3[C@@H](O)C[C@H](O[C@H]4CC[C@@]5(C)[C@H](CC[C@@H]6[C@@H]5C[C@@H](O)[C@]5(C)[C@@H](C7=CC(=O)OC7)CC[C@]65O)C4)O[C@@H]3C)O[C@@H]2C)C[C@H](O)[C@@H]1O,"10 µM, 1 h, pH 7.4",Papp B→A,22.8 ×10⁻⁶ cm/s
O=C(CCCN1CCC2(CC1)C(=O)NCN2c1ccccc1)N(CC1CCCCC1)c1ccccc1,,Papp A→B,2.83 ×10⁻⁶ cm/s
COc1cc2c(c(OC)c1OC)-c1ccc(OC)c(=O)cc1[C@@H](NC(C)=O)CC2,,Papp B→A,4.9 ×10⁻⁶ cm/s
COc1ccc2c(c1)[C@]13CCCC[C@@H]1[C@H](C2)N(C)CC3,"10 µM, pH 6.5",Papp B→A,69.6 ×10⁻⁶ cm/s
C=C(CCC=C(C)C)[C@H]1CC[C@]2(C)[C@@H]1[C@H](O)C[C@@H]1[C@@]3(C)C[C@@H](O)[C@H](O[C@@H]4O[C@H](CO)[C@@H](O)[C@H](O)[C@H]4O[C@@H]4O[C@H](CO)[C@@H](O)[C@H](O)[C@H]4O)C(C)(C)[C@@H]3CC[C@]12C,"1 mg/mL, pH 7.4",Papp,3.56 ×10⁻⁶ cm/s
COC(=O)N[C@H](C(=O)NN(CCC[C@@]1(Cc2ccccc2)C(=O)N([C@H]2c3ccccc3C[C@H]2O)C[C@H]1O)Cc1ccc(Br)cc1)C(C)(C)C,"10 µM, 1 h, pH 7.4",Papp A→B,> 20 ×10⁻⁶ cm/s
C[C@]12C[C@@H](O)[C@H]3[C@@H](CC[C@]4(O)C[C@@H](O)C[C@@H](O)[C@]34CO)[C@@]1(O)CC[C@@H]2c1cn(Cc2ccccc2)nn1,"40 min, pH 6.5",Papp B→A,0.14 ×10⁻⁶ cm/s
C/N=c1\nc(-c2ccccc2)n(-c2ccccc2)s1,"20 µM, 95 min",Papp B→A,37.4 ×10⁻⁶ cm/s
N=c1c2c(-c3ccccc3)c(-c3ccccc3)n(Cc3ccccc3)c2ncn1[C@H]1CC[C@H](O)CC1,"3 µM, 2 h, pH 7.4",Papp B→A,2 ×10⁻⁶ cm/s
